# In PubChem BioAssay AID2237 (Johns Hopkins Ion Channel Center, 2010):
# The whole screen tested about 310,000 compounds, of which about 1,500 (0.48%) were called active.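 How the source made its calls: active means B-score above 5 SD of library B-scores, and initial fluorescence ratio not above library mean plus 5 SD; inactive means the rest.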 The entries come from a sample that favours actives as a whole.
# Molecular target: Short transient receptor potential channel 4 (Mus musculus) (UniProt Q9QUQ5)
# Assay: activators of mouse TRPC4 channel, primary screen, Fluo4 calcium, HEK293 TRPC4beta/mu-opioid cells (AID 2237);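 on B-score: positive B-score marks a calcium rise read as TRPC4 activation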
# Settings: Fluo4 calcium fluorescence, at 10 µM; active compounds read high
# Method in brief: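 Test system: HEK293 cells stably co-expressing mouse TRPC4beta and mu-opioid receptor | Schedule: Fluo4 dye loading 45 min at room temperature, 110 s recording | Measured by: Kinetic Fluo4 calcium fluorescence, 5 s baseline at 1 Hz | Evaluation: B score of integrated ratio | Controls: Buffer (low) and maximal DAMGO (high)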
# Chain of Short transient receptor potential channel 4 (Mus musculus) (Q9QUQ5 whole entry, looked up): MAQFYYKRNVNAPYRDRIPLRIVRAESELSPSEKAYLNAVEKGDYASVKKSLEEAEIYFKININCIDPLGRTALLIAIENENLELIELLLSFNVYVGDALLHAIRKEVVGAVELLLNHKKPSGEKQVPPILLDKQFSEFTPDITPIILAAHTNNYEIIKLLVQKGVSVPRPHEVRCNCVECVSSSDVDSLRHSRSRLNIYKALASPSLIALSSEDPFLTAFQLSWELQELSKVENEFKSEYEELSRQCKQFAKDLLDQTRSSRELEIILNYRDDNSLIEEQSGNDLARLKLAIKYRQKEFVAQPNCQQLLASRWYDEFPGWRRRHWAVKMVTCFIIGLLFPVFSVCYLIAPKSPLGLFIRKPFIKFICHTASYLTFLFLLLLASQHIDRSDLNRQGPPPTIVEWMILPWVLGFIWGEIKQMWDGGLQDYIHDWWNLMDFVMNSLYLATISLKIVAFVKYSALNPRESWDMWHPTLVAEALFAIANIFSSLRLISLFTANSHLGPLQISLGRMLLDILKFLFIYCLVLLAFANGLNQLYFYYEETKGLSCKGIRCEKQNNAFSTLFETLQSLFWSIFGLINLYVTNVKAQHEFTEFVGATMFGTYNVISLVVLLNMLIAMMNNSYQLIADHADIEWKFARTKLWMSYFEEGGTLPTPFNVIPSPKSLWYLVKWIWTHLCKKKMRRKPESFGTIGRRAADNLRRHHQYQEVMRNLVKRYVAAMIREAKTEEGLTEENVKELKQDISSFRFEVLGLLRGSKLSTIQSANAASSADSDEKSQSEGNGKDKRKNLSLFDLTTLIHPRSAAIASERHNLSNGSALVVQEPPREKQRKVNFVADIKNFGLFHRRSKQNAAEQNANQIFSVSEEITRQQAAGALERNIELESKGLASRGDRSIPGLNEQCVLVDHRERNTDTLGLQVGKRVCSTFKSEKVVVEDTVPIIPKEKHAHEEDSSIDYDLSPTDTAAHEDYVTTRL
row,SMILES,B-score
1,COc1cccc(-c2nc(CS(=O)(=O)CC(=O)NCCc3ccc(OC)c(OC)c3)c(C)o2)c1,inactive
2,CCOc1ccc(S(=O)(=O)NCCC(=O)NCC(C)(C)N2CCOCC2)cc1,inactive
3,COCCN1C(=O)N[C@@H](CCc2ccccc2)[C@H](C(C)=O)[C@H]1C,inactive
4,CCN1/C(=C\c2ccc3ccccc3[n+]2CC)Sc2cc(C)ccc21,425 (active)
5,Cc1onc(-c2ccccc2)c1C(=O)Nc1ccccc1C#N,inactive
6,Cc1cc(NS(=O)(=O)c2ccc(NC(=O)C(C)Oc3cccc(C)c3C)cc2)nc(C)n1 (stereo not drawn),inactive
7,CCN(CC)c1ccc2cc(C(N)=O)/c(=N\NC(=O)c3ccncc3)oc2c1,79 (active)
8,CN1C(CC(=O)Nc2ccc(Br)cc2)c2ccccc2CC1(C)C (stereo not drawn),109 (active)
9,CCN(CC)c1ccc(NC(=O)CCc2nnc3ccc(N4CCCCC4)nn23)c(C)c1,inactive
10,CC(C)N1CCC(NC(=O)Nc2ccccc2)CC1,inactive
11,COc1ccc(C)cc1N(CC(=O)N1CCCC1)S(=O)(=O)c1ccccc1,inactive
12,CCc1ccc(-c2nn(-c3ccccc3)cc2CSC(=N)N)cc1,260 (active)
13,COc1cccc(CC2(CO)CCCN(Cc3nc(-c4cccs4)oc3C)C2)c1 (stereo not drawn),inactive
14,NC(=O)CSc1nnc(NC(=O)c2ccc3ccccc3c2)s1,inactive
15,CCCN(CCC)CCCNC(=O)CNC(=O)c1nn(-c2ccc(OC)cc2)c(=O)c2ccccc12,93 (active)
16,CC1CC(C)CN(CCCNC(=O)c2csc3c2CCCCC3)C1 (stereo not drawn),97 (active)
17,O=C(COc1ccc(Br)cc1F)NC1CCN(Cc2ccccc2)CC1,inactive
18,CCn1cc(-c2cc(C(=O)O)on2)c(C)n1,inactive
19,COc1ccc2c(c1)OC(O)(C(F)(F)C(F)F)CC2=O (stereo not drawn),82 (active)
20,c1ccc(C[C@H]2CNCCN2CCC23CC4CC(CC(C4)C2)C3)cc1,inactive
21,O=C(NCc1ccccc1Cl)c1csc2c1CCCCC2,inactive
22,CC(C)N(Cc1nnc(-c2ccc(Cl)cc2)o1)C(=O)C1=COCCO1,inactive

row,SMILES,B-score
1,COC(=O)C1(C)CC1(c1ccccc1)c1ccccc1 (stereo not drawn),inactive
2,CCc1ccc(C(CNc2nc(C(F)(F)F)nc3ccccc23)N(C)C)cc1 (stereo not drawn),51 (active)
3,O=c1[nH]c(CN2CCN(S(=O)(=O)c3ccc4c(c3)OCCO4)CC2)nc2sc3c(c12)CCCC3,inactive
4,COc1ccc(NC(=O)CC2C(=O)NC3CCCCC3N2C(=O)c2ccc(F)cc2)cc1 (stereo not drawn),inactive
5,O=C(Nc1ccc2ccccc2c1)/C(=C/c1cccc(Br)c1)NC(=O)c1ccco1,inactive
6,CC(C[N+](C)(C)C)OC(N)=O (stereo not drawn),inactive
7,CC1(C)CC(CNCCC(c2ccc(F)cc2)c2ccco2)CCO1 (stereo not drawn),inactive
8,CCOC(=O)C1(CC2CCCCO2)CCN(Cc2nc(-c3cccs3)oc2C)CC1 (stereo not drawn),73 (active)
9,CC1CCCN(S(=O)(=O)c2ccc(C(=O)Nc3nnc(-c4ccncc4)o3)cc2)C1 (stereo not drawn),inactive
10,CC1(C)C=C2[C@H]3CC[C@@H]4[C@@]5(C)CCC(=O)C(C)(C)[C@@H]5CC[C@@]4(C)[C@]3(C)CC[C@@]2(C(=O)O)CC1,inactive
11,COc1ccc(-n2ncc3c(SCC(=O)NNC(C)=O)ncnc32)cc1,inactive
12,O=C(Nc1cccnc1)c1cc(Cl)ccc1Cl,inactive
13,CCCn1c(C2CCCN2c2nc(-c3ccc(C)cc3)cs2)nc2cc(Cl)c(N3CCCCC3)cc21 (stereo not drawn),inactive
14,COc1ccc(N(CC(=O)Nc2ccc(C)cc2C)S(=O)(=O)c2ccccc2[N+](=O)[O-])c(OC)c1,inactive
15,COc1ccc(C)cc1NC(=O)Nc1ccccc1SC,inactive
16,Cc1ccc(C(=O)CCC(=O)N(C)CC(=O)Nc2c(Cl)cccc2Cl)cc1,inactive
17,COCCN1C2=C(COC(C)(C)C2)C(=S)NC1c1ccccc1 (stereo not drawn),76 (active)
18,c1ccc(-c2ccccc2OCCN2CCCCC2)cc1,inactive
19,Cc1ccc(S(=O)(=O)NCCC(=O)NNC(=O)C2COc3ccccc3O2)cc1 (stereo not drawn),inactive
20,COc1ccc(CCN2C(=O)C(C)=C(C)C2=O)cc1OC,inactive
21,COc1ccccc1N1CCN(c2nc(C)cc(=O)[nH]2)CC1,inactive
22,O=C(NNC(=O)C(O)c1ccccc1)NC1CCCCC1 (stereo not drawn),inactive

row,SMILES,B-score
1,Cc1ccc(S(=O)(=O)N2CCC(N3CCCCCC3)CC2)cc1,inactive
2,COC(=O)[C@H]1Cc2cnoc2C[C@]1(C)C(=O)O,inactive
3,COc1cccc2c1CCC(NC(C)=O)C2=O (stereo not drawn),inactive
4,COc1ccc(CCN(C)C(=O)C2CCCN(Cc3ccc(OC)c(OC)c3)C2)cc1OC (stereo not drawn),inactive
5,COc1ccc(C2CC(c3ccc(Cl)cc3Cl)Nc3nc(N)nn32)cc1OC (stereo not drawn),inactive
6,Cc1[nH]n(-c2cccc(Cl)c2)c(=O)c1/C=N/n1c(C)nc2ccccc2c1=O,inactive
7,CCOc1ccc(CC(=O)NC2CCN(Cc3ccccc3)CC2)cc1,inactive
8,CCNc1nc(SCCOc2ccccc2)nc(N(C)C)n1,inactive
9,COc1ccc(-n2ncc3c(N4CCc5ccccc54)ncnc32)cc1,64 (active)
10,CCNS(=O)(=O)c1ccc(NC(=O)Nc2cccc(OC)c2)cc1,54 (active)
11,COc1ccc(OCC(O)CNC(=O)Nc2ccc(Cl)cc2)cc1 (stereo not drawn),inactive
12,CCCCN(CC)CCCNC(=O)CS(=O)(=O)Cc1nc(-c2cccc(OC)c2)oc1C,56 (active)
13,CN(C)CCCN(C(=O)c1ccc(S(=O)(=O)N2CCCc3ccccc32)cc1)c1nc2ccc(F)cc2s1,197 (active)
14,CC(C)C(=O)Nc1cccc(NC(=S)NC(=O)C(c2ccccc2)c2ccccc2)c1,inactive
15,CCN(CC(=O)NCc1cccs1)C(=O)c1ccc(OC)c(S(=O)(=O)N2CCOCC2)c1,inactive
16,CC(=O)c1ccc(S(=O)(=O)Nc2ccc(-c3ccc4nncn4n3)cc2)cc1,inactive
17,COc1ccc(/C=N/N(C)C2=NS(=O)(=O)c3ccccc32)cc1OC,inactive
18,CC(O)CN(Cc1ccc(Cl)cc1)CC(C)O (stereo not drawn),inactive
19,COc1ccc(CCN2C(=O)C3CC=C(C)CC3C2=O)cc1OC (stereo not drawn),inactive
20,CCCn1c(C2CCCN2c2nc(-c3ccc(OC)cc3)cs2)nc2ccccc21 (stereo not drawn),70 (active)
21,CCN1C(=O)[C@H]2[C@@H](c3ccc(-c4ccc(OC)cc4)cc3)N[C@@](Cc3ccccc3)(C(=O)OC)[C@H]2C1=O,inactive
22,S=C(Nc1ccc(Br)cc1)NC1CCN(Cc2ccccc2)CC1,inactive

row,SMILES,B-score
1,Cc1cc(C(=O)Nc2ccccc2N2CCOCC2)c2ccccc2n1,inactive
2,COc1ccc(-c2nn(-c3ccccc3)cc2C(=O)Nc2nc(CC(C)=O)ns2)cc1,inactive
3,CN(C)CCCN(C(=O)c1ccc(S(=O)(=O)N2CCCCCC2)cc1)c1nc2cc3c(cc2s1)OCCO3,inactive
4,Cc1ccc(CN2CCN(Cc3ccccc3-c3ccco3)CC2CCO)o1 (stereo not drawn),inactive
5,CC(=O)NC1(c2ccc(F)cc2)CCN(C(=O)c2c(F)cccc2F)CC1,inactive
6,COc1ccc(N2CCN(C(=O)CCNC(=O)c3ccc(Br)cc3)CC2)cc1,inactive
7,CC(C)(C)[C@H]1C=C(C(=O)NCc2ccccc2)O[C@@H](OCc2ccc(CO)cc2)C1,136 (active)
8,CC(=O)OC(C)C[N+](C)(C)C (stereo not drawn),57 (active)
9,OCCNCc1cccc(OCc2ccccc2Cl)c1,inactive
10,CCC1CCCCN1CCCNC(=O)c1cc2c(Cl)nc3ccccc3c2s1 (stereo not drawn),inactive
11,OCCC1CN(Cc2ccccc2-c2ccco2)CCN1Cc1ccsc1 (stereo not drawn),44 (active)
12,CCOc1ccc(NS(=O)(=O)c2ccc(C(=O)NC3CCN(Cc4ccccc4)CC3)cc2)cc1,49 (active)
13,COC(=O)N/N=C/c1c[n+]([O-])c2ccccc2[n+]1[O-],inactive
14,CSc1ccc(S(=O)(=O)N2CCC(C(=O)NCCc3ccccc3)CC2)cc1,inactive
15,COCC(=O)Nc1ccc(Br)cc1,inactive
16,CC1CCCN(CCOCCOc2ccccc2-c2ccccc2)C1 (stereo not drawn),54 (active)
17,Cc1ccc(S(=O)(=O)NCC(=O)N(CC(=O)NCC2CCCO2)c2cccc(F)c2)cc1 (stereo not drawn),inactive
18,Cc1cc(C)cc(OCC(=O)NC(C)c2ccccc2)c1 (stereo not drawn),inactive
19,COc1cccc(CNC(=O)CCC2CCCN(Cc3ccc(OC(F)F)cc3)C2)c1 (stereo not drawn),inactive
20,CCCCn1c(-c2cccc(C)c2)nc2cc3[nH]c(=O)c(C(C)C)nc3cc21,inactive
21,COCCCNC(=O)CNC(=O)c1nn(-c2ccc(OC)cc2)c(=O)c2ccccc12,inactive
22,COc1ccc(CN2CCCC(C(=O)c3ccc(Cl)cc3)C2)cc1Cn1cncn1 (stereo not drawn),48 (active)

row,SMILES,B-score
1,C=CCc1ccc(OCCOc2cccc(/C=N/n3cnnc3)c2)c(OC)c1,inactive
2,CC#CC[N+](C)(C)CCCCCC,inactive
3,COc1cc(CN2CCCC(C(=O)c3ccc(SC)cc3)C2)cc(Cl)c1O (stereo not drawn),inactive
4,CCCc1ccc(OCC(=O)NNC(=S)NC(=O)c2ccco2)cc1,66 (active)
5,O=C(Nc1ccc(F)c(Cl)c1)C1CCN(S(=O)(=O)c2cccnc2)CC1,inactive
6,Cc1cccc(-c2nc3ccccc3c(=O)n2NC(=O)Cc2ccc(Cl)cc2)c1,inactive
7,COc1ccc(N(CC(=O)N2CCCCCC2)S(=O)(=O)c2ccccc2)cc1,inactive
8,Cc1ccnc(NC(=O)CCNS(=O)(=O)c2ccc(C)c(C)c2)c1,inactive
9,CC1(C)CC(=O)c2ccc(O)cc2O1,inactive
10,CCc1cccc(C)c1NS(=O)(=O)c1cc(Br)cnc1N,inactive
11,COc1cccc2cc(C(N)=O)/c(=N\NC(=O)c3ccccc3)oc12,inactive
12,N[C@@H](Cc1ccccc1)C(=O)N1CCC(C(=O)NCC(=O)Nc2ccc(F)cc2)CC1,inactive
13,CN(C)C(=O)N1CCNCC1,inactive
14,Cc1ccc(CC2CC(=O)N(c3cc(C)ccc3C)C2=O)cc1 (stereo not drawn),inactive
15,CCOc1ccccc1-c1nc(CN2CCC(C(=O)N3CCOCC3)CC2)c(C)o1,inactive
16,COc1ccccc1NC(=O)CC(NCCN(C)C)C(=O)O (stereo not drawn),inactive
17,Cc1ccc(CN2CCN(c3ccccc3Cl)CC2)o1,inactive
18,Cc1cc(-c2ccc(C)c(S(=O)(=O)NC(C)Cc3ccco3)c2)on1 (stereo not drawn),inactive
19,Cc1ccc(-n2[nH]c(C)c(/C=N/N3C(=O)c4cccc5cccc(c45)C3=O)c2=O)cc1,131 (active)
20,CS(=O)(=O)N(CC(=O)Nc1ccc(Cl)c(Cl)c1)C1CCCCC1,inactive
